In ChEMBL document CHEMBL1143876, “Synthesis, analgesic, anti-inflammatory, and antimicrobial activity of some novel pyrimido[4,5-b]quinolin-4-ones” (2008):

Experiments:
Rattus norvegicus [1] = experiment: Antiinflammatory activity against carrageenan-induced paw edema in Sprague-Dawley rat at 15 mg/kg, po after 4 hrs; type: functional
Summary of the method: (§1)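 Adult male rats, 150–180 g, six per group. Oral dose 1 h before 0.1 ml 1% carrageenin sc into the left hind footpad: test agents 15 mg/kg as suspension, indomethacin 10 mg/kg; vehicle 10% Tween 80. Paw volume by plethysmometer before injection, then hourly for 4 h. Edema % = (Vt−Vc)/Vc; inhibition % = (Ec−Et)/Ec. Potency taken relative to indomethacin. Means ± SE.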

Rattus norvegicus [2] = experiment: Antiinflammatory activity against carrageenan-induced paw edema in Sprague-Dawley rat at 15 mg/kg, po relative to indomethacin after 3 hrs; type: functional; summary of the method: as §1
Mus musculus [3] = experiment: Analgesic activity against acetic acid-induced abdominal constriction in Swiss albino mouse at 15 mg/kg, po after 20 mins by writhing test relative to acetylsalicylic acid; type: functional, Abdomen
Summary of the method: (§2)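 Mice of both sexes, 25–30 g, dosed orally in 10% v/v Tween 80 in water. Test agents were given at 15 mg/kg and acetylsalicylic acid at 100 mg/kg. 30 min later, 0.7% acetic acid (10 ml/kg) ip. Writhes counted over 20 min; six per group. % protection = (control mean − treated mean)/control mean ×100; means ± SE.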

Escherichia coli [4] = experiment: Antimicrobial activity against Escherichia coli at 50 ug/disk after 24 to 28 hrs; type: functional; details: read-out: IZ
Summary of the method: (§3)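 Agar disk diffusion: 5 mm paper disks loaded with 50 µg/disk in DMSO. Inhibition zones read after 24–28 h at 37 °C for bacteria, or 5 days at 28 °C for clinical Candida isolates grown on Sabouraud dextrose agar. Zone graded 6–10 mm slight, 11–15 mm moderate, >15 mm high. Reference disks: nalidixic acid 30 µg, nystatin 100 U.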

Rattus norvegicus [5] = experiment: Antiinflammatory activity against carrageenan-induced paw edema in Sprague-Dawley rat at 15 mg/kg, po after 3 hrs; type: functional; summary of the method: as §1
Rattus norvegicus [6] = experiment: Antiinflammatory activity against carrageenan-induced paw edema in Sprague-Dawley rat at 15 mg/kg, po relative to indomethacin after 4 hrs; type: functional; summary of the method: as §1
Mus musculus [7] = experiment: Analgesic activity in Swiss albino mouse assessed as reaction time at 15 mg/kg, po after 30 mins by hot plate test; type: functional
Summary of the method: (§4)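 Mice of both sexes, 25–30 g, on a hot plate at 53 ± 0.5 °C; reaction time taken to hind-paw lick or jump, 60 s cut-off. Baseline read before dosing. Oral dosing in 10% v/v Tween 80 in water: test agents 15 mg/kg, acetylsalicylic acid 100 mg/kg. Re-read at 15, 30, 60 and 90 min; means ± SE.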

Rattus norvegicus [8] = experiment: Antiinflammatory activity against carrageenan-induced paw edema in Sprague-Dawley rat at 15 mg/kg, po after 1 hr; type: functional; summary of the method: as §1
Mus musculus [9] = experiment: Analgesic activity in Swiss albino mouse assessed as reaction time at 15 mg/kg, po after 60 mins by hot plate test; type: functional; summary of the method: as §4
Rattus norvegicus [10] = experiment: Antiinflammatory activity against carrageenan-induced paw edema in Sprague-Dawley rat at 15 mg/kg, po relative to indomethacin after 1 hr; type: functional; summary of the method: as §1
Rattus norvegicus [11] = experiment: Antiinflammatory activity against carrageenan-induced paw edema in Sprague-Dawley rat at 15 mg/kg, po after 2 hrs; type: functional; summary of the method: as §1
Rattus norvegicus [12] = experiment: Antiinflammatory activity against carrageenan-induced paw edema in Sprague-Dawley rat at 15 mg/kg, po relative to indomethacin after 2 hrs; type: functional; summary of the method: as §1
Mus musculus [13] = experiment: Analgesic activity in Swiss albino mouse assessed as reaction time at 15 mg/kg, po after 90 mins by hot plate test; type: functional; summary of the method: as §4
Mus musculus [14] = experiment: Analgesic activity against acetic acid-induced abdominal constriction in Swiss albino mouse at 15 mg/kg, po after 20 mins by writhing test; type: functional, Abdomen; summary of the method: as §2
Klebsiella pneumoniae [15] = experiment: Antimicrobial activity against Klebsiella pneumoniae at 50 ug/disk after 24 to 28 hrs; type: functional; details: read-out: IZ; summary of the method: as §3
Pseudomonas aeruginosa [16] = experiment: Antimicrobial activity against Pseudomonas aeruginosa at 50 ug/disk after 24 to 28 hrs; type: functional; details: read-out: IZ; summary of the method: as §3
Staphylococcus aureus [17] = experiment: Antimicrobial activity against Staphylococcus aureus at 50 ug/disk after 24 to 28 hrs; type: functional; details: read-out: IZ; summary of the method: as §3
Rattus norvegicus [18] = experiment: Antiinflammatory activity against carrageenan-induced paw edema in Sprague-Dawley rat at 10 mg/kg, po after 1 hr; type: functional; summary of the method: as §1
Rattus norvegicus [19] = experiment: Antiinflammatory activity against carrageenan-induced paw edema in Sprague-Dawley rat at 10 mg/kg, po after 4 hrs; type: functional; summary of the method: as §1
Rattus norvegicus [20] = experiment: Antiinflammatory activity against carrageenan-induced paw edema in Sprague-Dawley rat at 10 mg/kg, po after 2 hrs; type: functional; summary of the method: as §1
Rattus norvegicus [21] = experiment: Antiinflammatory activity against carrageenan-induced paw edema in Sprague-Dawley rat at 10 mg/kg, po after 3 hrs; type: functional; summary of the method: as §1
Nakaseomyces glabratus = experiment: Antimicrobial activity against Candida glabrata at 50 ug/disk after 5 days; type: functional; details: 120 h, read-out: IZ; summary of the method: as §3
Pseudomonas aeruginosa [22] = experiment: Antimicrobial activity against Pseudomonas aeruginosa; type: functional
Summary of the method: (§5)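 MIC found by disk diffusion using disks carrying varying amounts of compound per disk, in DMSO. Incubated 24–28 h at 37 °C for bacteria and 5 days at 28 °C for Candida. MIC given in µg/disk.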

Escherichia coli [23] = experiment: Antimicrobial activity against Escherichia coli; type: functional; summary of the method: as §5
Staphylococcus aureus [24] = experiment: Antimicrobial activity against Staphylococcus aureus; type: functional; summary of the method: as §5
Klebsiella pneumoniae [25] = experiment: Antimicrobial activity against Klebsiella pneumoniae; type: functional; summary of the method: as §5
Candida albicans [26] = experiment: Antimicrobial activity against Candida albicans at 50 ug/disk after 5 days; type: functional; details: 120 h, read-out: IZ; summary of the method: as §3
Candida albicans [27] = experiment: Antimicrobial activity against Candida albicans; type: functional; summary of the method: as §5
Mus musculus [28] = experiment: Analgesic activity in Swiss albino mouse assessed as reaction time at 100 mg/kg, po after 30 mins by hot plate test; type: functional; summary of the method: as §4
Mus musculus [29] = experiment: Analgesic activity against acetic acid-induced abdominal constriction in Swiss albino mouse at 100 mg/kg, po after 20 mins by writhing test; type: functional, Abdomen; summary of the method: as §2
Mus musculus [30] = experiment: Analgesic activity in Swiss albino mouse assessed as reaction time at 100 mg/kg, po after 90 mins by hot plate test; type: functional; summary of the method: as §4
Mus musculus [31] = experiment: Analgesic activity in Swiss albino mouse assessed as reaction time at 100 mg/kg, po after 60 mins by hot plate test; type: functional; summary of the method: as §4

Row | Structure (SMILES) | inhibition in vivo at 15 mg/kg (Rattus norvegicus [1]) | inhibition in vivo at 15 mg/kg (Rattus norvegicus [2]) | Activity (Mus musculus [3]) | zone of inhibition at 50 µg/disc (Escherichia coli [4]) | inhibition in vivo at 15 mg/kg (Rattus norvegicus [5]) | inhibition in vivo at 15 mg/kg (Rattus norvegicus [6]) | Time (Mus musculus [7]) | inhibition in vivo at 15 mg/kg (Rattus norvegicus [8]) | Time (Mus musculus [9]) | inhibition in vivo at 15 mg/kg (Rattus norvegicus [10]) | inhibition in vivo at 15 mg/kg (Rattus norvegicus [11]) | inhibition in vivo at 15 mg/kg (Rattus norvegicus [12]) | Time (Mus musculus [13]) | Activity (Mus musculus [14]) | zone of inhibition at 50 µg/disc (Klebsiella pneumoniae [15]) | zone of inhibition at 50 µg/disc (Pseudomonas aeruginosa [16]) | zone of inhibition at 50 µg/disc (Staphylococcus aureus [17]) | other results
1 | NNc1nc2nc3c(c(-c4ccccc4)c2c(=O)[nH]1)CCCC3 | 18.6% | 51.1% | 102.32% | 13 mm | 21.8% | 40.1% | 7.54 s | 30.5% | 10.61 s | 53.5% | 20.8% | 35.7% | 12 s | 52.9% | 13 mm | 15 mm | 11 mm | 
2 | O=c1[nH]c(=S)[nH]c2nc3c(c(-c4ccccc4)c12)CCCC3 |  |  | 68.47% | 12 mm |  |  | 8.65 s |  | 10.98 s |  |  |  | 11.12 s | 35.4% | 14 mm | 15 mm | 13 mm | 
3 | COc1ccc2c(c1)c(CC(=O)O)c(C)n2C(=O)c1ccc(Cl)cc1 [INDOMETHACIN] |  |  |  |  |  |  |  |  |  |  |  |  |  |  |  |  |  | inhibition in vivo at 10 mg/kg (Rattus norvegicus [18]): 56.9%; inhibition in vivo at 10 mg/kg (Rattus norvegicus [19]): 46.4%; inhibition in vivo at 10 mg/kg (Rattus norvegicus [20]): 58.2%; inhibition in vivo at 10 mg/kg (Rattus norvegicus [21]): 42.6%
4 | Cc1cc(C)n(-c2nc3nc4c(c(-c5ccccc5)c3c(=O)[nH]2)CCCC4)n1 | 0.8% | 0.1% | 114.51% | 19 mm | 0.1% | 1.7% | 8.93 s | 10.5% | 10.15 s | 14.5% | 0.9% | 1.5% | 11.5 s | 59.2% | 20 mm | 22 mm | 21 mm | zone of inhibition at 50 µg/disc (Nakaseomyces glabratus): 9 mm; MIC (Pseudomonas aeruginosa [22]): 30 µg; MIC (Escherichia coli [23]): 30 µg; MIC (Staphylococcus aureus [24]): 30 µg; MIC (Klebsiella pneumoniae [25]): 30 µg; zone of inhibition at 50 µg/disc (Candida albicans [26]): 9 mm
5 | CC(=O)NNc1nc2nc3c(c(-c4ccccc4)c2c(=O)[nH]1)CCCC3 | 21.8% | 55.9% | 116.83% | 20 mm | 23.9% | 46.9% | 8.62 s | 25.9% | 8.06 s | 45.5% | 22.8% | 39.2% | 9.22 s | 60.4% | 18 mm | 22 mm | 19 mm | zone of inhibition at 50 µg/disc (Nakaseomyces glabratus): 16 mm; MIC (Pseudomonas aeruginosa [22]): 20 µg; MIC (Candida albicans [27]): 50 µg; MIC (Escherichia coli [23]): 20 µg; MIC (Staphylococcus aureus [24]): 20 µg; MIC (Klebsiella pneumoniae [25]): 20 µg; zone of inhibition at 50 µg/disc (Candida albicans [26]): 17 mm
6 | CC(=O)Oc1ccccc1C(=O)O [ASPIRIN] |  |  |  |  |  |  |  |  |  |  |  |  |  |  |  |  |  | Time (Mus musculus [28]): 10.03 s; Activity (Mus musculus [29]): 51.7%; Time (Mus musculus [30]): 13.15 s; Time (Mus musculus [31]): 11.39 s
7 | O=c1[nH]c(=S)[nH]c2nc3c(c(-c4ccc(Cl)cc4)c12)CCCC3 |  |  |  | 13 mm |  |  |  |  |  |  |  |  |  |  | 14 mm | 14 mm | 13 mm | 
